In ChEMBL document CHEMBL1152251, “Preparation of (4,4-difluoro-1,2,3,4-tetrahydro-5H-1-benzazepin-5-ylidene)acetamide derivatives as novel arginine vasopressin V(2) receptor agonists” (Bioorg Med Chem, 2008):
Calls of active or inactive are those of the source. No cut-off for these calls is given here.

How the values were obtained:
Vasopressin V2 receptor [1] = molecular target: T1, Vasopressin V2 receptor (Homo sapiens, UniProt P30518); assay: Displacement of [3H]vasopressin from human vasopressin V2 receptor expressed in CHO cells by microplate scintillation counting; format: cell-based
T1 sequence (P30518 whole entry): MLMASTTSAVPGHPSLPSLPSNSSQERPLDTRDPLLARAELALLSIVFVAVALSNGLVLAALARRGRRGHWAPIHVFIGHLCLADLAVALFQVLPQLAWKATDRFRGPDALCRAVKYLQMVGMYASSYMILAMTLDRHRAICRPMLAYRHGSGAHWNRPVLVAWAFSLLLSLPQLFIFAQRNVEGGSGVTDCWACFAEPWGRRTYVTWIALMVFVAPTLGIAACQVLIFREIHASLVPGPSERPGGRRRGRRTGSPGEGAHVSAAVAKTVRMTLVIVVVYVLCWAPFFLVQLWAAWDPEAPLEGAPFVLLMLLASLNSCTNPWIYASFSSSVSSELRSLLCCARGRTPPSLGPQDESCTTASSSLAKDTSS

Vasopressin V2 receptor [2] = molecular target: T1, Vasopressin V2 receptor; assay: Intrinsic activity at human vasopressin V2 receptor expressed in CHO cells assessed as cAMP accumulation by HTRF assay relative to arginine vasopressin; format: functional, cell-based
Vasopressin V2 receptor [3] = molecular target: T1, Vasopressin V2 receptor; assay: Agonist activity at human vasopressin V2 receptor expressed in CHO cells assessed as cAMP accumulation by HTRF assay; format: functional, cell-based
Procedure, shortened: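 Cells kept in α-MEM with 10% FBS, penicillin/streptomycin and 0.1% amethopterin at 37 °C, 5% CO₂, grown to subconfluence, then serum-starved 24 h. Medium changed to α-MEM with 1 mmol/L IBMX and 0.1% BSA, compound added for 10 min at 37 °C. Lysis in PBS/0.2% Triton X-100, cAMP read by HTRF. Triplicate.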

Vasopressin V2 receptor [4] = molecular target: Vasopressin V2 receptor (Rattus norvegicus, UniProt Q00788); assay: Displacement of [3H]vasopressin from rat vasopressin V2 receptor expressed in CHO cells by microplate scintillation counting; format: cell-based
Vasopressin V2 receptor (Rattus norvegicus, UniProt Q00788), sequence (Q00788 whole entry): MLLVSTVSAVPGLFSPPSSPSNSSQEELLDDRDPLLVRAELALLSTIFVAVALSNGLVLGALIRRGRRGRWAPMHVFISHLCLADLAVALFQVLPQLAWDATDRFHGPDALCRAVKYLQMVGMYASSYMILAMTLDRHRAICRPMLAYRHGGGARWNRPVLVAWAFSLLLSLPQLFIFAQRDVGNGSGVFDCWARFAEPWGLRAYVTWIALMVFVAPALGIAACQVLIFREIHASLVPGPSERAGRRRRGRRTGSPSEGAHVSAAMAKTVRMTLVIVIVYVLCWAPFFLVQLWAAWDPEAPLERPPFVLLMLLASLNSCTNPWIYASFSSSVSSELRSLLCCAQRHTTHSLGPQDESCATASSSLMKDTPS

| SMILES | Ki (Vasopressin V2 receptor [1]) [nM] | Activity (Vasopressin V2 receptor [2]) [%] | EC50 (Vasopressin V2 receptor [3]) [nM] | Ki (Vasopressin V2 receptor [4]) [nM] | Activity (Vasopressin V2 receptor [3]) |
| --- | --- | --- | --- | --- | --- |
| CC(C)c1ccn(-c2ccc(C(=O)N3CCC(F)(F)/C(=C\C(=O)NCc4ccccn4)c4ccccc43)c(Cl)c2)n1 | 18 | 4.9 | > 10000 |  |  |
| Cc1ccn(-c2ccc(C(=O)N3CCC(F)(F)/C(=C\C(=O)NCc4ccccn4)c4ccccc43)c(Cl)c2)n1 |  |  |  | 19 |  |
| CCc1ccn(-c2ccc(C(=O)N3CCC(F)(F)/C(=C\C(=O)NCc4ccccn4)c4ccccc43)c(Cl)c2)n1 | 21 | 86.8 | > 10000 |  |  |
| CN1CCN(c2ccc(C(=O)N3CCC(F)(F)/C(=C\C(=O)NCc4ccccn4)c4ccccc43)c(Cl)c2)CC1 | 170 | 35.5 | > 10000 |  |  |
| O=C(/C=C1/c2ccccc2N(C(=O)c2ccc(NC(=O)c3ccccc3-c3ccccc3)cc2)CCC1(F)F)NCc1ccccn1 |  |  |  | 0.4 | inactive |
